Test results reported in PMC6828636 (European Journal of Drug Metabolism and Pharmacokinetics, 2019).
Where two headings read alike, the source gives them in different places.

How the values were obtained:
CYP2A6 = target: T1, CYP2A6 (Homo sapiens, UniProt P11509); experiment: CYP2A6 inhibition in human liver microsomes; type: in vitro ADME
T1 sequence (P11509 1-494): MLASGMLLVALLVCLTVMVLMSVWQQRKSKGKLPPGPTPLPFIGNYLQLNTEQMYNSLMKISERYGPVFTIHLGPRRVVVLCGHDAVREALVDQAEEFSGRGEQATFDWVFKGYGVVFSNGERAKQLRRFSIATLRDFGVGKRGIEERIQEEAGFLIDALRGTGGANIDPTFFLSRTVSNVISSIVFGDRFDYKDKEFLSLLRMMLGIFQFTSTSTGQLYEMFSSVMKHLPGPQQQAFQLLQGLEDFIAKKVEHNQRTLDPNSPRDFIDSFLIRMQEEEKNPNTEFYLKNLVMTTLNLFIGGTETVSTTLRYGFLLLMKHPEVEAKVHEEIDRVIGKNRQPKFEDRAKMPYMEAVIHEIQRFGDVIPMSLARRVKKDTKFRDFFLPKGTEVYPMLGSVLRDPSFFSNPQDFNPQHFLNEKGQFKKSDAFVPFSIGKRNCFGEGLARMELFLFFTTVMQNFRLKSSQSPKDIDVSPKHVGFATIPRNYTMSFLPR
How it was run: (§1)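 Pooled human liver microsomes were incubated with standard CYP-selective substrates, with and without test compound at 0.03–100 μM. Standard selective inhibitors for each isoform ran in parallel as positive controls. Read-out was IC50. For CYP3A4 only, time-dependent inhibition was also tested after 30 min preincubation, using midazolam and testosterone as substrates.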

OAT3 = OAT3 (Homo sapiens, UniProt Q8TCC7); experiment: OAT3 uptake inhibition in transfected HEK cells; type: in vitro ADME
How it was run: (§2)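 HEK cells overexpressing NTCP, OAT1, OAT3, OATP2B1, OCT1 or OCT2 were incubated with probe substrate. Pairs were estrone 3-sulfate/cyclosporin A (NTCP), PAH/probenecid (OAT1), furosemide/probenecid (OAT3), estrone 3-sulfate/glibenclamide (OATP2B1), 3H-MPP+/decynium 22 (OCT1) and 3H-MPP+/imipramine (OCT2). IC50 was determined with and without test compound, at ≤50 µM for the parent and ≤10 µM for the metabolite.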

CYP2C19 = CYP2C19 (Homo sapiens, UniProt P33261); experiment: CYP2C19 inhibition in human liver microsomes; type: in vitro ADME
How it was run: as §1

OAT1 = OAT1 (Homo sapiens, UniProt Q4U2R8); experiment: OAT1 uptake inhibition in transfected HEK cells; type: in vitro ADME
How it was run: as §2

CYP2E1 = CYP2E1 (Homo sapiens, UniProt P05181); experiment: CYP2E1 inhibition in human liver microsomes; type: in vitro ADME
How it was run: as §1

CYP2C9 = CYP2C9 (Homo sapiens, UniProt P11712); experiment: CYP2C9 inhibition in human liver microsomes; type: in vitro ADME
How it was run: as §1

CYP3A4 = experiment: Relative induction score; parameters: species or system human; details: sensitive CYP3A4 substrate midazolam
How it was run: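 The relative induction score (RIS) method was applied to CYP3A4 induction data from hepatocytes of three donors treated for 3 days. Strong, moderate and weak reference inducers (rifampicin, bosentan, pioglitazone) served as calibrators for estimating clinical DDI risk.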

CYP1A2 = target: T2, CYP1A2 (Homo sapiens, UniProt P05177); experiment: biochemical; type: in vitro ADME
T2 sequence (P05177 1-516): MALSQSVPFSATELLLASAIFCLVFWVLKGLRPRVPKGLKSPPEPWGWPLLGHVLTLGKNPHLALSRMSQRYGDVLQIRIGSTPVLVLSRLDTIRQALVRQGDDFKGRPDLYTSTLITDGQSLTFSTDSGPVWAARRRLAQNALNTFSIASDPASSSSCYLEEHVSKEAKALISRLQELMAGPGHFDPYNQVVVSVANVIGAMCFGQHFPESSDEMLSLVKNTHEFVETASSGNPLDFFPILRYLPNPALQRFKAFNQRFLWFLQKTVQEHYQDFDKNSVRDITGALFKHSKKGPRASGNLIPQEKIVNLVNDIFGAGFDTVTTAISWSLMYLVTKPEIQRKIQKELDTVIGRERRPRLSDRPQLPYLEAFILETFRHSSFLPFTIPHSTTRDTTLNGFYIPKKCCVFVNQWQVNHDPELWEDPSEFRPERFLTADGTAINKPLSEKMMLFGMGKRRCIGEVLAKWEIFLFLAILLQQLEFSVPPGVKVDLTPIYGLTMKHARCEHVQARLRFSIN

BSEP = BSEP (Homo sapiens, UniProt O95342); experiment: BSEP inhibition in sandwich-cultured human hepatocytes; type: in vitro ADME
How it was run: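 Sandwich-cultured human hepatocytes were used. Probe substrate was taurocholic acid, with cyclosporin as reference inhibitor. Probe transport was measured without and with test compound to derive IC50. Protein was added to the medium for one tested compound, permitting a higher test concentration.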

OCT1 = target: T3, OCT1 (Homo sapiens, UniProt O15245); experiment: Cellular uptake in OCT1-transfected HEK cells; type: in vitro ADME; details: not affected by decynium-22
T3 sequence (O15245 1-554): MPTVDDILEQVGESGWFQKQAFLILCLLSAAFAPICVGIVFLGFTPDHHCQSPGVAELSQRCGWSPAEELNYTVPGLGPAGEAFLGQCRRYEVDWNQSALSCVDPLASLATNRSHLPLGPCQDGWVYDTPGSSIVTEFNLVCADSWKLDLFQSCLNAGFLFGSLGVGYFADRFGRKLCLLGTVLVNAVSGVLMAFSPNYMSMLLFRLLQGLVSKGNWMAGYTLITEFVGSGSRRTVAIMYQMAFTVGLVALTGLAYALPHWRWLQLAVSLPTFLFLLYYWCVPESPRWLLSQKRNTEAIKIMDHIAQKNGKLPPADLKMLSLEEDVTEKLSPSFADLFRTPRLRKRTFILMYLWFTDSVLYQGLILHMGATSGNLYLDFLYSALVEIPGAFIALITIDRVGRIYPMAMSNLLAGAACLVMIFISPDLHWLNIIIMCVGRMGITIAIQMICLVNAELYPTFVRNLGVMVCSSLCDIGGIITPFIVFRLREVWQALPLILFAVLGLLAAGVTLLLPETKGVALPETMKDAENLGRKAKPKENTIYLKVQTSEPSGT
How it was run: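 Cellular uptake of test compound was measured in HEK cells transfected to overexpress OATP1B1, OATP1B3 or OCT1. Vector-control cells were run in parallel. Standard inhibitors and probe substrates were included; decynium-22 served as OCT1 inhibitor, rifamycin as OATP inhibitor.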

CYP2D6 = CYP2D6 (Homo sapiens, UniProt P10635); experiment: CYP2D6 inhibition in human liver microsomes; type: in vitro ADME
How it was run: as §1

OAT1, sequence (Q4U2R8 whole entry): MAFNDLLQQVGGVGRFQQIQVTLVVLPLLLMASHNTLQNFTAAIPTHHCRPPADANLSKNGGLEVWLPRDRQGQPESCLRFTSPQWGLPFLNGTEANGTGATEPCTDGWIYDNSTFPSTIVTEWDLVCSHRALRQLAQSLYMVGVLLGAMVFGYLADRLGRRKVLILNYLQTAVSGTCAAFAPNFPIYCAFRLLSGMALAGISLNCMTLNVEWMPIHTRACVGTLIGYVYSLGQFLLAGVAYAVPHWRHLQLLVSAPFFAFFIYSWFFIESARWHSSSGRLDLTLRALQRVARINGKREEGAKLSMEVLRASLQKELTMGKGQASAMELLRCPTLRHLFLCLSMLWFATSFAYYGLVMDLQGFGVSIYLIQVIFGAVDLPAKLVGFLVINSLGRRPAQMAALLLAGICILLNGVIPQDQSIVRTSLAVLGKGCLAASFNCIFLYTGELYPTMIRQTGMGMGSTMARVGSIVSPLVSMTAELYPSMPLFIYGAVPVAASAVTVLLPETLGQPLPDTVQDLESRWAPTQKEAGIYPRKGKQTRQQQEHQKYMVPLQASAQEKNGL
BSEP, sequence (O95342 whole entry): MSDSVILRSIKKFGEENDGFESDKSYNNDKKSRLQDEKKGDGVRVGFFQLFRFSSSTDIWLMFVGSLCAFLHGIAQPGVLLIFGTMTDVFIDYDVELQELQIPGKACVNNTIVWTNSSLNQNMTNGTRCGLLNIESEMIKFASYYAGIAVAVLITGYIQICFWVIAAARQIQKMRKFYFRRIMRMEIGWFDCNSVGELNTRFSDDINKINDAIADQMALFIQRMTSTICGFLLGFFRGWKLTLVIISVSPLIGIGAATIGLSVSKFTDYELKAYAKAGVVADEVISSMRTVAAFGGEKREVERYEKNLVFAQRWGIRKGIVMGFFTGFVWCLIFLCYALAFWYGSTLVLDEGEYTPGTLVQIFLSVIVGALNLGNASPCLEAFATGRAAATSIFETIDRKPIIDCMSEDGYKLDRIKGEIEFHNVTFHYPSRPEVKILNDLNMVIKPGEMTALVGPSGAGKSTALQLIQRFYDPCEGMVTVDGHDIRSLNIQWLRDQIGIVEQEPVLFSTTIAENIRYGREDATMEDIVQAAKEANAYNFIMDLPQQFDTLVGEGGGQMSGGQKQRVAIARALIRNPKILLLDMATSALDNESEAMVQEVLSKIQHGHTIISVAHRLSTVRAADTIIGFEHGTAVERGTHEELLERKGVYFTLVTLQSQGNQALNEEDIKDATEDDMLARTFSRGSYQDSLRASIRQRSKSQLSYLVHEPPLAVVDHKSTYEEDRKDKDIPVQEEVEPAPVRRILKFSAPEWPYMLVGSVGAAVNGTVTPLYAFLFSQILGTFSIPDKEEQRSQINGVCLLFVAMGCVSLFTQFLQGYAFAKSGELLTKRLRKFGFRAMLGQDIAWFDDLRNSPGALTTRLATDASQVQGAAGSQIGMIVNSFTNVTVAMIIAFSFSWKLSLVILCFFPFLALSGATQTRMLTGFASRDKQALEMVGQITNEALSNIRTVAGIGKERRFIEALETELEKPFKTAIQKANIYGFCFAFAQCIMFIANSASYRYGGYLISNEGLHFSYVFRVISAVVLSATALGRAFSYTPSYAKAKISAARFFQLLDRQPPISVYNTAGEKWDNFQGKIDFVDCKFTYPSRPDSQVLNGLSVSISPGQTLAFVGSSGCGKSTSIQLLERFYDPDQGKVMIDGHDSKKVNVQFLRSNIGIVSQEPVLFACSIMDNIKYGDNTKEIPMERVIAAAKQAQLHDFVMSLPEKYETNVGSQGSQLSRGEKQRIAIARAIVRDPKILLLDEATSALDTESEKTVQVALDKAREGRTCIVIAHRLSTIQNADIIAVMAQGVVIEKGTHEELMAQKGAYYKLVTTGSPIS
OAT3, sequence (Q8TCC7 whole entry): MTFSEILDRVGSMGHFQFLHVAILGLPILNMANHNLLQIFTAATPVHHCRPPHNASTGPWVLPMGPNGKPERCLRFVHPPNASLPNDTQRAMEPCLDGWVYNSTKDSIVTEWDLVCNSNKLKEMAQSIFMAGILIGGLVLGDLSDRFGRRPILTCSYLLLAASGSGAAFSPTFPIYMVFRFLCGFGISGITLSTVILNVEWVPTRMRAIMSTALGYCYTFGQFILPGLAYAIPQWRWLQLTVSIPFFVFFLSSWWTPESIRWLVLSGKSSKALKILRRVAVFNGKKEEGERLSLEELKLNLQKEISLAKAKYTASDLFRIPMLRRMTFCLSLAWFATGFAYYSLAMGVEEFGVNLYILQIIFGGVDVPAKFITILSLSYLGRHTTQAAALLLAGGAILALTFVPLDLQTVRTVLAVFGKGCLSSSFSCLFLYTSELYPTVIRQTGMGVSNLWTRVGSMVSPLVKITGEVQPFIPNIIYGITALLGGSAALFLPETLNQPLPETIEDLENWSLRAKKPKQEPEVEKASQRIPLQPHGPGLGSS
CYP2D6, sequence (P10635 whole entry): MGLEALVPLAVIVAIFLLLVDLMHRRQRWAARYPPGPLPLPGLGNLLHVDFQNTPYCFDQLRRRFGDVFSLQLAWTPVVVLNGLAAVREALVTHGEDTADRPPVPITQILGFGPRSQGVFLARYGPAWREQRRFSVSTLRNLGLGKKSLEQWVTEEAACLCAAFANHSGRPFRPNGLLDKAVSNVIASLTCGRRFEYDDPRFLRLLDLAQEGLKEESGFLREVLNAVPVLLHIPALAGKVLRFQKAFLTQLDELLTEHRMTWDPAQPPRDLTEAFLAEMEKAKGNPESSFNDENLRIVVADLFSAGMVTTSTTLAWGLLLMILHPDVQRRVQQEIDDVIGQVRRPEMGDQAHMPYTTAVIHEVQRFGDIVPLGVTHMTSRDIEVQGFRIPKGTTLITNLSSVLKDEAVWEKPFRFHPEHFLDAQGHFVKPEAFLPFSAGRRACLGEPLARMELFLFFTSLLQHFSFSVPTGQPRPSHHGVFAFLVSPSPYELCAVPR
CYP2C9, sequence (P11712 whole entry): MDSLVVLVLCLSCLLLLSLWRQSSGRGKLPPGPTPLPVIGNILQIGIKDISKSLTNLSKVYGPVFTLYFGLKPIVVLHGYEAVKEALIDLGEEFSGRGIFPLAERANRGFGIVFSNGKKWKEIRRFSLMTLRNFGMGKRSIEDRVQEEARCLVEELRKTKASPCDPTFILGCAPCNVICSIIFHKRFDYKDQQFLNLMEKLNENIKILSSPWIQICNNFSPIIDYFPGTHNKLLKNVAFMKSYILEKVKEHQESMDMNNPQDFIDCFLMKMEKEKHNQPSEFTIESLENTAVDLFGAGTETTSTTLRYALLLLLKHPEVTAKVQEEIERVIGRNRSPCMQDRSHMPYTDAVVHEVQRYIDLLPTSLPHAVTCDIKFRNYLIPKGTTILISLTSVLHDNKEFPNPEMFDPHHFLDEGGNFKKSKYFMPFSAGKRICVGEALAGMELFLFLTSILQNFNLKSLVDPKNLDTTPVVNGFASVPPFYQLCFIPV
CYP2C19, sequence (P33261 whole entry): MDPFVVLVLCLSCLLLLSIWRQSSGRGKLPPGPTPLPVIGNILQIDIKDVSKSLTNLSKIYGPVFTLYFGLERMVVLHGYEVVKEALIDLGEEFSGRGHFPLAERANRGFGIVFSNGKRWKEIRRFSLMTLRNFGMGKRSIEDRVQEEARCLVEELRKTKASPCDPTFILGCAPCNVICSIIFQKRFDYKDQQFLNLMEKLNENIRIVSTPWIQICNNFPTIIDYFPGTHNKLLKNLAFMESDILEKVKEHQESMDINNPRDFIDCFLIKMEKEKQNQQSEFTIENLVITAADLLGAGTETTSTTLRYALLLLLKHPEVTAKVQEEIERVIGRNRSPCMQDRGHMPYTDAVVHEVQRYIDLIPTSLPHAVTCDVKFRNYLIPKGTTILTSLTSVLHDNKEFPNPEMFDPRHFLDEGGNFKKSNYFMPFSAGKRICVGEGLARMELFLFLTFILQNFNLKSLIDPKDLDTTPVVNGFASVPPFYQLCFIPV
CYP2E1, sequence (P05181 whole entry): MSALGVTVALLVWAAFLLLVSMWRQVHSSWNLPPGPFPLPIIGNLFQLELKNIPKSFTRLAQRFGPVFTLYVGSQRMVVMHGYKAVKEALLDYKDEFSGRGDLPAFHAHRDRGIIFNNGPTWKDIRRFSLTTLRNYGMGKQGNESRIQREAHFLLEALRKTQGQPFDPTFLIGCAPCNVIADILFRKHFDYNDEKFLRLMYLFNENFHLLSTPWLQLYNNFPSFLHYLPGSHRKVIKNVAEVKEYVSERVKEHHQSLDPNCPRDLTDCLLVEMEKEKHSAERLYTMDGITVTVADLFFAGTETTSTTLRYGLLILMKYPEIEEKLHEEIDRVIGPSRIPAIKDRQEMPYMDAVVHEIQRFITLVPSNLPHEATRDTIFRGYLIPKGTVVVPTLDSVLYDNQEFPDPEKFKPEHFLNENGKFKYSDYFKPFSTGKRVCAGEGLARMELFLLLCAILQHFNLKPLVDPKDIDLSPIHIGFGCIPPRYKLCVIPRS

| Structure (SMILES) | IC50 (CYP2A6) [µM] | IC50 (OAT3) [µM] | IC50 (CYP2C19) [µM] | IC50 (OAT1) [µM] | IC50 (CYP2E1) [µM] | IC50 (CYP2C9) [µM] | Overall assessment of CYP3A4 induction (RIS method) (CYP3A4) | IC50 (CYP1A2) [µM] | IC50 (BSEP) [µM] | uptake in OCT1-transfected HEK cells (OCT1) | IC50 (CYP2D6) [µM] | IC50 (CYP2A6; read-out: IC50, CYP2A6, human liver microsomes, substrate coumarin) [µM] | IC50 (OAT3; read-out: IC50, OAT3, HEK cells, substrate furosemide, reference probenecid) [µM] | IC50 (CYP2C19; read-out: IC50, CYP2C19, human liver microsomes, substrate S-mephenytoin) [µM] | IC50 (OAT1; read-out: IC50, OAT1, HEK cells, substrate PAH, reference probenecid) [µM] | IC50 (CYP2E1; read-out: IC50, CYP2E1, human liver microsomes, substrate chlorzoxazone) [µM] | IC50 (CYP2C9; read-out: IC50, CYP2C9, human liver microsomes, substrate diclofenac) [µM] | IC50 (CYP1A2; read-out: IC50, CYP1A2, human liver microsomes, substrate phenacetin) [µM] | IC50 (BSEP; read-out: IC50, BSEP, sandwich-cultured human hepatocytes, taurocholic acid/cyclosporin, higher test concentration possible because of addition of protein to the assay media) [µM] | IC50 (CYP2D6; read-out: IC50, CYP2D6, human liver microsomes, substrate bufuralol) [µM] |
| --- | --- | --- | --- | --- | --- | --- | --- | --- | --- | --- | --- | --- | --- | --- | --- | --- | --- | --- | --- | --- |
| CC(O)c1cc(C(=O)N[C@@H](C)Cn2ccc(-c3ccc(C#N)c(Cl)c3)n2)[nH]n1 (stereo partly shown) [Darolutamide, darolutamide] | > 100 | 4.5 | 64.1 | > 50 | > 100 | 30.3 | moderate-to-strong inducers | > 100 | > 60 | no uptake | 81.9 | – | – | – | – | – | – | – | – | – |
| CC(=O)c1cc(C(=O)N[C@@H](C)Cn2ccc(-c3ccc(C#N)c(Cl)c3)n2)[nH]n1 [Keto-darolutamide, keto-darolutamide] | – | – | – | – | – | – | weak-to-moderate inducer | – | – | no uptake | – | > 100 | > 2 | 39.5 | > 2 | > 100 | 9.6 | > 100 | > 300 | 51.9 |
